According to ChEMBL document CHEMBL3585281, “Antibacterial Labdane Diterpenoids from Vitex vestita” (2015):
In brackets after ≈: the same amount, converted by molar mass.

Experiments:
Type in all cases: functional
[1] = test system: Staphylococcus aureus; assay: Antibacterial activity against Staphylococcus aureus CRBIP 2121 after 18 hrs by agar dilution method; conditions: CRBIP 2121, 18 h
Procedure, shortened: (§1)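 Agar-dilution MIC against Gram-positive strains. Compounds in DMSO, geometric dilutions giving final 100−0.75 mg/L in Mueller Hinton agar. Strains grown 18 h at 37 °C in trypticase soy broth, diluted in sterile water, spotted by Steers inoculator (about 1000 UFC/spot). Plates incubated 18 h at 37 °C; DMSO blank; ofloxacin positive control. MIC = lowest concentration with no visible growth.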

[2] = test system: Enterococcus gallinarum; assay: Antibacterial activity against Enterococcus gallinarum N489 after 18 hrs by agar dilution method; conditions: N489, 18 h; procedure, shortened: as §1
[3] = test system: Enterococcus durans; assay: Antibacterial activity against Enterococcus durans CIP 104999 after 18 hrs by agar dilution method; conditions: CIP 104999, 18 h; procedure, shortened: as §1
[4] = test system: Bacillus spizizenii; assay: Antibacterial activity against Bacillus subtilis ATCC 6633 after 18 hrs by agar dilution method; conditions: ATCC 6633, 18 h; procedure, shortened: as §1
[5] = test system: Listeria monocytogenes; assay: Antibacterial activity against Listeria monocytogenes N851 after 18 hrs by agar dilution method; conditions: N851, 18 h; procedure, shortened: as §1
[6] = test system: Listeria monocytogenes; assay: Antibacterial activity against Listeria monocytogenes N836 after 18 hrs by agar dilution method; conditions: N836, 18 h; procedure, shortened: as §1
[7] = test system: Enterococcus gallinarum; assay: Antibacterial activity against Enterococcus gallinarum N492 after 18 hrs by agar dilution method; conditions: N492, 18 h; procedure, shortened: as §1
[8] = test system: Mammaliicoccus sciuri; assay: Antibacterial activity against Staphylococcus sciuri N993 after 18 hrs by agar dilution method; conditions: N993, 18 h; procedure, shortened: as §1
[9] = test system: Enterococcus faecium; assay: Antibacterial activity against Enterococcus faecium N490 after 18 hrs by agar dilution method; conditions: N490, 18 h; procedure, shortened: as §1
[10] = test system: HCT-116; assay: Cytotoxicity against human HCT116 cells assessed as growth inhibition at 10^-6 M after 72 hrs by MTS assay relative to control; conditions: HCT-116, 72 h, read-out: GI
Procedure, shortened: (§2)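 Cells from ATCC; HCT-116 grown in RPMI 1640 and MRC5 in DMEM, each with 10% FCS and 1% glutamine, 37 °C, 5% CO2. Seeded at 2.5 × 10^3 cells/well, cultured 24 h, then exposed to compounds at 1 and 10 μM final for 72 h. MTS read-out, absorbance 490 nm; percent index from treated/control OD490 × 100, three experiments.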

[11] = test system: Enterococcus casseliflavus; assay: Antibacterial activity against Enterococcus casseliflavus CIP 103018 after 18 hrs by agar dilution method; conditions: CIP 103018, 18 h; procedure, shortened: as §1
[12] = test system: Staphylococcus aureus; assay: Antibacterial activity against Staphylococcus aureus CIP 7625 after 18 hrs by agar dilution method; conditions: CIP 7625, 18 h; procedure, shortened: as §1
[13] = test system: HCT-116; assay: Cytotoxicity against human HCT116 cells assessed as growth inhibition at 10^-5 M after 72 hrs by MTS assay relative to control; conditions: HCT-116, 72 h, read-out: GI; procedure, shortened: as §2
[14] = test system: Enterococcus faecium; assay: Antibacterial activity against Enterococcus faecium N823 after 18 hrs by agar dilution method; conditions: N823, 18 h; procedure, shortened: as §1
[15] = test system: Staphylococcus intermedius; assay: Antibacterial activity against Staphylococcus intermedius N987 after 18 hrs by agar dilution method; conditions: N987, 18 h; procedure, shortened: as §1
[16] = test system: Corynebacterium striatum; assay: Antibacterial activity against Corynebacterium striatum N840 after 18 hrs by agar dilution method; conditions: N840, 18 h; procedure, shortened: as §1
[17] = test system: Staphylococcus saprophyticus; assay: Antibacterial activity against Staphylococcus saprophyticus CIP 76125 after 18 hrs by agar dilution method; conditions: CIP 76125, 18 h; procedure, shortened: as §1
[18] = test system: Listeria monocytogenes; assay: Antibacterial activity against Listeria monocytogenes CIP 103575 after 18 hrs by agar dilution method; conditions: CIP 103575, 18 h; procedure, shortened: as §1
[19] = test system: Enterococcus faecalis; assay: Antibacterial activity against Enterococcus faecalis N491 after 18 hrs by agar dilution method; conditions: N491, 18 h; procedure, shortened: as §1
[20] = test system: Enterococcus faecalis; assay: Antibacterial activity against Enterococcus faecalis CIP 104676 after 18 hrs by agar dilution method; conditions: CIP 104676, 18 h; procedure, shortened: as §1
[21] = test system: Staphylococcus aureus; assay: Antibacterial activity against Staphylococcus aureus CIP 483 after 18 hrs by agar dilution method; conditions: CIP 483, 18 h; procedure, shortened: as §1
[22] = test system: MRC5; assay: Cytotoxicity against human MRC5 cells assessed as growth inhibition at 10^-6 M after 72 hrs by MTS assay relative to control; conditions: MRC5, 72 h, read-out: GI; procedure, shortened: as §2
[23] = test system: Enterococcus faecium; assay: Antibacterial activity against Enterococcus faecium N507 after 18 hrs by agar dilution method; conditions: N507, 18 h; procedure, shortened: as §1
[24] = test system: Staphylococcus aureus; assay: Antibacterial activity against Staphylococcus aureus CIP 53154 after 18 hrs by agar dilution method; conditions: CIP 53154, 18 h; procedure, shortened: as §1
[25] = test system: Bacillus cereus; assay: Antibacterial activity against Bacillus cereus CIP 6624 after 18 hrs by agar dilution method; conditions: CIP 6624, 18 h; procedure, shortened: as §1
[26] = test system: Staphylococcus aureus; assay: Antibacterial activity against Staphylococcus aureus CIP 53156 after 18 hrs by agar dilution method; conditions: CIP 53156, 18 h; procedure, shortened: as §1
[27] = test system: Enterococcus gallinarum; assay: Antibacterial activity against Enterococcus gallinarum CIP 105985 after 18 hrs by agar dilution method; conditions: CIP 105985, 18 h; procedure, shortened: as §1
[28] = test system: Staphylococcus saprophyticus; assay: Antibacterial activity against Staphylococcus saprophyticus E260 after 18 hrs by agar dilution method; conditions: E260, 18 h; procedure, shortened: as §1
[29] = test system: Enterococcus faecalis; assay: Antibacterial activity against Enterococcus faecalis N520 after 18 hrs by agar dilution method; conditions: N520, 18 h; procedure, shortened: as §1
[30] = test system: Streptococcus agalactiae; assay: Antibacterial activity against Streptococcus agalactiae CIP 103227 after 18 hrs by agar dilution method; conditions: ATCC 13813, 18 h; procedure, shortened: as §1
[31] = test system: Enterococcus faecium; assay: Antibacterial activity against Enterococcus faecium N733 after 18 hrs by agar dilution method; conditions: N733, 18 h; procedure, shortened: as §1
[32] = test system: Bacillus cereus; assay: Antibacterial activity against Bacillus cereus N190 after 18 hrs by agar dilution method; conditions: N190, 18 h; procedure, shortened: as §1
[33] = test system: Staphylococcus lugdunensis; assay: Antibacterial activity against Staphylococcus lugdunensis ATCC 43809 after 18 hrs by agar dilution method; conditions: ATCC 43809, 18 h; procedure, shortened: as §1
[34] = test system: MRC5; assay: Cytotoxicity against human MRC5 cells assessed as growth inhibition at 10^-5 M after 72 hrs by MTS assay relative to control; conditions: MRC5, 72 h, read-out: GI; procedure, shortened: as §2
[35] = test system: Staphylococcus haemolyticus; assay: Antibacterial activity against Staphylococcus haemolyticus CIP 8156 after 18 hrs by agar dilution method; conditions: CIP 8156, 18 h; procedure, shortened: as §1
[36] = test system: Enterococcus hirae; assay: Antibacterial activity against Enterococcus hirae CIP 5855 after 18 hrs by agar dilution method; conditions: CIP 5855, 18 h; procedure, shortened: as §1
[37] = test system: Bacillus cereus; assay: Antibacterial activity against Bacillus cereus N349 after 18 hrs by agar dilution method; conditions: N349, 18 h; procedure, shortened: as §1
[38] = test system: Staphylococcus aureus; assay: Antibacterial activity against Staphylococcus aureus ATCC 25923 after 18 hrs by agar dilution method; conditions: ATCC 25923, 18 h; procedure, shortened: as §1
[39] = test system: Listeria innocua; assay: Antibacterial activity against Listeria innocua E044 after 18 hrs by agar dilution method; conditions: E044, 18 h; procedure, shortened: as §1
[40] = test system: Enterococcus faecalis; assay: Antibacterial activity against Enterococcus faecalis CIP 103214 after 18 hrs by agar dilution method; conditions: CIP 103214, 18 h; procedure, shortened: as §1
[41] = test system: Enterococcus casseliflavus; assay: Antibacterial activity against Enterococcus casseliflavus N487 after 18 hrs by agar dilution method; conditions: N487, 18 h; procedure, shortened: as §1
[42] = test system: Listeria monocytogenes; assay: Antibacterial activity against Listeria monocytogenes N783 after 18 hrs by agar dilution method; conditions: N783, 18 h; procedure, shortened: as §1
[43] = test system: Bacillus cereus; assay: Antibacterial activity against Bacillus cereus N258 after 18 hrs by agar dilution method; conditions: N258, 18 h; procedure, shortened: as §1
[44] = test system: Staphylococcus epidermidis; assay: Antibacterial activity against Staphylococcus epidermidis CIP 53124 after 18 hrs by agar dilution method; conditions: CIP 53124, 18 h; procedure, shortened: as §1
[45] = test system: Enterococcus faecium; assay: Antibacterial activity against Enterococcus faecium CIP 103014 after 18 hrs by agar dilution method; conditions: CIP 103014, 18 h; procedure, shortened: as §1
[46] = test system: Enterococcus avium; assay: Antibacterial activity against Enterococcus avium CIP 104053 after 18 hrs by agar dilution method; conditions: CIP 104053, 18 h; procedure, shortened: as §1
[47] = test system: Staphylococcus aureus; assay: Antibacterial activity against Staphylococcus aureus ATCC 9144 oxford after 18 hrs by agar dilution method; procedure, shortened: as §1
[48] = test system: Staphylococcus aureus; assay: Antibacterial activity against Staphylococcus aureus CIP 5710 after 18 hrs by agar dilution method; conditions: CIP 5710, 18 h; procedure, shortened: as §1
[49] = test system: Enterococcus faecalis; assay: Antibacterial activity against Enterococcus faecalis N518 after 18 hrs by agar dilution method; conditions: N518, 18 h; procedure, shortened: as §1
[50] = test system: Enterococcus faecium; assay: Antibacterial activity against Enterococcus faecium CIP 107387 after 18 hrs by agar dilution method; conditions: CIP 107387, 18 h; procedure, shortened: as §1

- MIC [1]: > 188 µM
- MIC [2]: > 188 µM
- MIC [3]: 50 µM (≈ 15.9 µg/mL)
- MIC [4]: > 188 µM
- MIC [5]: > 188 µM
- MIC [6]: > 188 µM
- MIC [7]: > 188 µM
- MIC [8]: > 188 µM
- MIC [9]: ≤ 188 µM
- MIC [11]: > 188 µM
- MIC [12]: > 188 µM
- MIC [14]: 50 µM (≈ 15.9 µg/mL)
- MIC [15]: > 188 µM
- MIC [16]: > 188 µM
- MIC [17]: > 188 µM
- MIC [18]: > 188 µM
- MIC [19]: 50 µM (≈ 15.9 µg/mL)
- MIC [20]: 50 µM (≈ 15.9 µg/mL)
- MIC [21]: > 188 µM
- MIC [23]: 50 µM (≈ 15.9 µg/mL)
- MIC [24]: > 188 µM
- MIC [25]: ≤ 188 µM
- MIC [26]: > 188 µM
- MIC [27]: > 188 µM
- MIC [28]: > 188 µM
- MIC [29]: 50 µM (≈ 15.9 µg/mL)
- MIC [30]: 50 µM (≈ 15.9 µg/mL)
- MIC [31]: 50 µM (≈ 15.9 µg/mL)
- MIC [32]: ≤ 188 µM
- MIC [33]: > 188 µM
- MIC [36]: > 188 µM
- MIC [37]: ≤ 188 µM
- MIC [38]: > 188 µM
- MIC [39]: > 188 µM
- MIC [40]: 50 µM (≈ 15.9 µg/mL)
- MIC [41]: > 188 µM
- MIC [42]: > 188 µM
- MIC [43]: ≤ 188 µM
- MIC [44]: > 188 µM
- MIC [45]: > 188 µM
- MIC [46]: > 188 µM
- MIC [47]: > 188 µM
- MIC [48]: > 188 µM
- MIC [49]: 50 µM (≈ 15.9 µg/mL)
- MIC [50]: > 188 µM
SMILES: C=C1CC[C@H]2C(C)(C)CCC[C@]2(C)[C@H]1C[C@@H](O)C1=CC(=O)OC1
- inhibition of growth at 1 µM [10]: 3%
- inhibition of growth at 10 µM [13]: 68%
- inhibition of growth at 1 µM [22]: 34%
- inhibition of growth at 10 µM [34]: 86%
- MIC [35]: > 188 µM
